Compound activity: PubChem, several laboratories
INS promoter inh: TRM-6 insulin promoter activity inhibition | 130,000 compounds, 0.9% hits | AID 1273 | inhibition, % at 2 µM | TRM-6 cells (human fetal islet line), insulin promoter-eGFP reporter, imaging; reporter expression induced with tamoxifen;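 active means inhibition above the mean plus 3 SD, with well images judged a real hit on visual review, cut at about 60% in these data, passing the limit was not always enough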
b-catenin transl: beta-catenin nuclear translocation modulation; HeLa beta-catenin nuclear translocation, immunofluorescence imaging; nuclear translocation activity, % at 5 µM; 190,000 compounds, 0.3% hits;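 active means nuclear translocation activity above 50% at 5 µM, with a well cell count of 50 or more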;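 further: per-cell ratio of nuclear to cytoplasmic median beta-catenin stain intensity; plate controls were DMSO negative control for no effect and GSK-3 inhibitor IX positive control for full effect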
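Test system: human HeLa cells, native beta-catenin. Compound dosing: 5 µM primary single dose, 0.1% DMSO, 0.02–20 µM confirmation series. Incubation: compound exposure 24 h at 37°C. Detection: beta-catenin immunostaining with DAPI counterstain, 20x imaging, 6 fields/well. Read-out basis: Nuclear/cytoplasmic beta-catenin signal ratio, % activation.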
ROMK primary: modulators of human ROMK potassium channel; 130,000 compounds, 2% hits; P48048; B-score at 10 µM; AID 1918; Tet-inducible ROMK, thallium flux fluorescence; actives lie on both sides;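 active means signal ratio slope over the read window, or its plate-corrected B-score, at least 3 SD from the plate mean, either direction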;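 further: B-score of the F/F0 ratio slope over 7 to 12 s after thallium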
Target sequence (P48048 whole entry, looked up): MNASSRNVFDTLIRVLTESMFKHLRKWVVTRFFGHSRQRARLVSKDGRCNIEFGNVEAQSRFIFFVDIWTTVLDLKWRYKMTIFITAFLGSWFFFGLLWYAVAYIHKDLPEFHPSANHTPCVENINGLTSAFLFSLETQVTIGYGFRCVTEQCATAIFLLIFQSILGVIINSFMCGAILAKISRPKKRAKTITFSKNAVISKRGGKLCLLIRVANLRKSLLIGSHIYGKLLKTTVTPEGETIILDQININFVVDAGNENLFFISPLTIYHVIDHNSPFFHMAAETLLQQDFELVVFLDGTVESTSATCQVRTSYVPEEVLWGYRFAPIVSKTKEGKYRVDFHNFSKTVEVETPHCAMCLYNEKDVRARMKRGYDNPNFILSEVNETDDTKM
MT stabilizer: microtubule stabilizers in HeLa cells; HeLa tubulin immunostaining HCS, 24 h; share of cells brighter than vehicle mean+2SD; % tubulin-high responders, % at 10 µM; 200,000 compounds, 0.83% hits;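 active means plate Z-score above 3 for both tubulin-high and condensed-nucleus cell shares, with cell loss under 80%, at 10 µM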;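 further: anti alpha tubulin signal scored within the nucleus-defined area of each cell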
HSV replic up: HSV replication enhancement | 220,000 compounds, 0.005% hits | HSV replication augmentation in cells, fold increase | maximum fold increase; in the data active means maximum fold increase above about 1.5; tested in PC3 cells
ROMK retest: retested hit modulating human ROMK potassium channel | shares compounds with ROMK primary | ROMK thallium flux, fluorescence ratio; active compounds read low | normalized thallium flux (F/F0 slope) at 10 µM | 3,000 compounds, 54% hits | AID 1917;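 active means Flux at 10 µM at least 3 SD below or above vehicle control mean in one or both replicates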
The depositor's hits bear a star; i = inactive; ? = inconclusive; / = no result given. This is a sample that favours compounds with a hit; in the whole collection about 2.4% have one here.

SMILES | INS promoter inh | b-catenin transl | ROMK primary | MT stabilizer | HSV replic up | ROMK retest
CC(C)Oc1ccc(/C(O)=C2/C(=O)C(=O)N(CCN(C)C)C2c2cccs2)cc1 (stereo unspecified) | 43 | 3 | 0.47 | 2 | i | /
CC1C/C(=C/c2cccs2)C(=O)/C(=C/c2cccs2)C1 (stereo unspecified) | -17 | -1 | 2.9* | 3 | i | 0.071
CCOc1ccc2oc(-c3ccccc3)c(C(=O)N3CCN(C)CC3)c2c1 | / | -4 | / | 2 | i | ?
CCC(C(=O)Nc1ccc(C)cc1)c1ccccc1 (stereo unspecified) | -45 | -3 | -0.012 | 2 | i | /
CCc1ccc(C(=O)OCC(=O)c2c(N)n(CC(C)C)c(=O)n(C)c2=O)cc1 | 10 | 6 | -11* | 2 | i | 0.082
CN(C)CCn1c(C(=O)Nc2ccccc2)cc2ccccc21 | / | -3 | / | 5 | i | /
COc1ccc(S(=O)(=O)N2CCC[C@H]2C(=O)NC2=NCCS2)cc1 | -14 | -2 | / | 2 | i | 0.071
Cc1ccc(NNC(=O)c2cc(C(C)(C)C)nn2Cc2ccccc2)cc1 | / | 7 | / | / | i | /
O=C(c1ccc(-n2c(SCc3cccc(F)c3)nc3ccccc3c2=O)cc1)N1CCOCC1 | -82 | -1 | -3.4* | 3 | i | 0.059*
CCN1/C(=C\c2ccc3cc(C)ccc3[n+]2CC)Sc2cc(C)c(C)cc21 | -413 | 0 | -5* | 9 | / | 0.047*
CCn1c(=O)c([N+](=O)[O-])c(Cl)c2ccccc21 | 36 | 0 | -4.9* | 1 | i | 0.046*
O=C1CC(c2ccc(F)cc2)CC(O)=C1C=NCCN1CCN(C(=O)Nc2ccccc2)CC1 (stereo unspecified) | -36 | -1 | / | 5 | i | /
CCCCC1NC(=S)N(C2CCCCC2)C1=O (stereo unspecified) | -11 | -2 | -0.59 | 3 | i | /
O=C(NCc1cccnc1)c1ccc(COc2ccccc2Br)o1 | -3 | -1 | / | 6 | i | /
O=C(CN1C2=NCCN2c2ccccc21)c1ccc(Br)s1 | -33 | -4 | / | 3 | i | /
COc1ccc(NC2CS(=O)(=O)CC2NCc2ccccc2)cc1 (stereo unspecified) | -67 | -1 | / | 3 | i | /
COc1ccccc1Nc1ncc(C(=O)N2CCC(C(N)=O)CC2)c2ccccc12 | 0 | -1 | -0.39 | 3 | i | /
CC(/C=C1\SC(=S)N(CCCC(=O)Nc2ccc(C(=O)O)cc2)C1=O)=C\c1ccccc1 | 0 | 0 | -2.8* | 2 | i | 0.058*
Cc1ccc(-c2nc3ncccn3c2Nc2ccc3c(c2)OCCO3)cc1 | -19 | / | -0.56 | 1 | i | /
CCn1c2ccccc2c2cc(CNCc3ccc(OC)cc3OC)ccc21 | / | 7 | -5.1* | 4 | i | 0.046*
c1ccc(-c2csc3ncnc(NCc4ccccn4)c23)cc1 | / | 0 | / | / | i | 0.056*
COc1ccc(Cn2c(-c3ccc(OC)cc3)nc3ccccc32)cc1 | -9 | -2 | -2.5* | 3 | / | ?
NC(=O)c1cc2cc([N+](=O)[O-])ccc2oc1=O | / | -1 | 0.02 | 3 | i | /
Cc1ccc(C)c2sc(NC(=O)c3nc4ccccc4s3)nc12 | -46 | 2 | 1.8 | 3 | / | /
COc1cc2c(cc1OC)CN(CC(=O)Nc1ccc3c(c1)OC(F)(F)O3)CC2 | 19 | -2 | 2.5* | 3 | / | 0.078
SMILES | INS promoter inh | b-catenin transl | ROMK primary | MT stabilizer | HSV replic up | ROMK retest
CC[N+]1(C)CC2CCC(C)(C1)C2(C)C (stereo unspecified) | 50 | / | -1.1 | 3 | i | /
c1ccc(N2CCOCCOCCOCCOCCOCC2)cc1 | / | 2 | -6.7* | 1 | i | 0.085
COc1cccc(NC(=S)N(CCCN2CCCC(C)C2)Cc2cccs2)c1 (stereo unspecified) | / | -2 | -1.9 | 6 | i | /
Cc1cc(S(=O)(=O)N2CCCC(C(=O)Nc3ccc(C(=O)O)cc3)C2)ccc1Cl (stereo unspecified) | / | 0 | -0.033 | 3 | i | /
O=C(c1cccs1)n1nc(-c2ccccc2)nc1NCc1ccc(F)cc1 | 29 | / | / | 4 | i | /
Cc1ccc2cc(CN(Cc3ccco3)C(=S)NCC3CCCO3)c(=O)[nH]c2c1 (stereo unspecified) | -33 | -2 | 0.71 | 1 | i | /
Cc1cccc(NS(=O)(=O)c2cc(OCC(N)=O)c(C)cc2Cl)c1 | 43 | 2 | -2.8 | 3 | i | /
